Assay results from ChEMBL document CHEMBL5303300, “EUbOPEN Chemogenomics Library - Multiplex” (2023).
Where “and” joins values, the source holds several entries; their conditions need not be identical. Equal values may be shown once.

Test system: HEK-293T
Assay: Multiplex assay against HEK293T
Format: toxicity, cell-based
Conditions: human, number of replicates 2
Outline: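 Values for tubulin, mitochondrial-mass and membrane-permeability phenotypes are per cents of cells with healthy nuclei. These cells were identified by CellPathfinder machine-learning gating of live cells that had been stained at seeding with Hoechst33342, BioTracker Green Microtubule Cytoskeleton Dye, MitoTracker Red and Annexin V Alexa Fluor 680 and imaged on a CQ1 microscope at 37°C and 5% CO2 after compound addition. The gating first set Hoechst high-intensity objects apart from normal cells, then split normal cells into healthy, pyknosed or fragmented nuclei, and pyknosed cells into mitotic or apoptotic.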

[1] = 12 h, 1 µM, compound concentration 1 uM
[2] = 12 h, 10 µM, compound concentration 10 uM
[3] = 24 h, 1 µM, compound concentration 1 uM
[4] = 24 h, 10 µM, compound concentration 10 uM
[5] = 48 h, 1 µM, compound concentration 1 uM
[6] = 48 h, 10 µM, compound concentration 10 uM

## CNc1ncc2cc(-c3ccc(-c4cccc(C)n4)cc3Cl)c(=O)n(C[C@H]3OC[C@H](N)CO3)c2n1
[1]
  Population Apoptotic (%): 57% and 63%
  Population Fragmented Nuclei (%): 2%
  Population Healthy Nuclei (%): 85% and 82%
  Population Hoechst High Intensity Objects (%): 5% and 6%
  Population Membrane Permeable-Phenotype (%): 7% and 3%
  Population Mitochondria Different-Phenotype (%): 8% and 9%
  Population Mitotic Cells (%): 42% and 36%
  Population Normal (%): 94% and 93%
  Population Pyknosed Nuclei (%): 11% and 15%
  Population Tubulin-Different-Phenotype (%): 28% and 30%
  Total Cell Count: 581 and 605
[2]
  Population Apoptotic (%): 36% and 26%
  Population Fragmented Nuclei (%): 6% and 8%
  Population Healthy Nuclei (%): 79% and 76%
  Population Hoechst High Intensity Objects (%): 30%
  Population Membrane Permeable-Phenotype (%): 25% and 20%
  Population Mitochondria Different-Phenotype (%): 7% and 6%
  Population Mitotic Cells (%): 63% and 73%
  Population Normal (%): 69%
  Population Pyknosed Nuclei (%): 13% and 15%
  Population Tubulin-Different-Phenotype (%): 57% and 65%
  Total Cell Count: 885 and 788
[3]
  Population Apoptotic (%): 51% and 54%
  Population Fragmented Nuclei (%): 3%
  Population Healthy Nuclei (%): 88% and 85%
  Population Hoechst High Intensity Objects (%): 3% and 5%
  Population Membrane Permeable-Phenotype (%): 2% and 3%
  Population Mitochondria Different-Phenotype (%): 2% and 5%
  Population Mitotic Cells (%): 48% and 45%
  Population Normal (%): 96% and 94%
  Population Pyknosed Nuclei (%): 8% and 11%
  Population Tubulin-Different-Phenotype (%): 11% and 16%
  Total Cell Count: 923 and 803
[4]
  Population Apoptotic (%): 20%
  Population Fragmented Nuclei (%): 6% and 8%
  Population Healthy Nuclei (%): 68% and 69%
  Population Hoechst High Intensity Objects (%): 31% and 34%
  Population Membrane Permeable-Phenotype (%): 18% and 11%
  Population Mitochondria Different-Phenotype (%): 4% and 3%
  Population Mitotic Cells (%): 79%
  Population Normal (%): 68% and 65%
  Population Pyknosed Nuclei (%): 25% and 22%
  Population Tubulin-Different-Phenotype (%): 52% and 46%
  Total Cell Count: 1101 and 1092
[5]
  Population Apoptotic (%): 20% and 34%
  Population Fragmented Nuclei (%): 9% and 6%
  Population Healthy Nuclei (%): 85% and 88%
  Population Hoechst High Intensity Objects (%): 6% and 5%
  Population Membrane Permeable-Phenotype (%): 3% and 2%
  Population Mitochondria Different-Phenotype (%): 0% and 2%
  Population Mitotic Cells (%): 80% and 65%
  Population Normal (%): 93% and 94%
  Population Pyknosed Nuclei (%): 4%
  Population Tubulin-Different-Phenotype (%): 7% and 9%
  Total Cell Count: 1888 and 1385
[6]
  Population Apoptotic (%): 13% and 10%
  Population Fragmented Nuclei (%): 4% and 6%
  Population Healthy Nuclei (%): 68% and 70%
  Population Hoechst High Intensity Objects (%): 28% and 30%
  Population Membrane Permeable-Phenotype (%): 11% and 4%
  Population Mitochondria Different-Phenotype (%): 2% and 1%
  Population Mitotic Cells (%): 86% and 89%
  Population Normal (%): 71% and 69%
  Population Pyknosed Nuclei (%): 26% and 22%
  Population Tubulin-Different-Phenotype (%): 26% and 21%
  Total Cell Count: 1638 and 1597

## NC(=O)c1ccc(-c2nc(-c3ccc4c(c3)OCCO4)c(-c3ccccn3)[nH]2)cc1
[1]
  Population Apoptotic (%): 57% and 48%
  Population Fragmented Nuclei (%): 3%
  Population Healthy Nuclei (%): 83% and 85%
  Population Hoechst High Intensity Objects (%): 6% and 8%
  Population Membrane Permeable-Phenotype (%): 0% and 2%
  Population Mitochondria Different-Phenotype (%): 16% and 11%
  Population Mitotic Cells (%): 42% and 52%
  Population Normal (%): 93% and 91%
  Population Pyknosed Nuclei (%): 13% and 10%
  Population Tubulin-Different-Phenotype (%): 54% and 46%
  Total Cell Count: 656 and 747
[2]
  Population Apoptotic (%): 46% and 38%
  Population Fragmented Nuclei (%): 3%
  Population Healthy Nuclei (%): 87% and 88%
  Population Hoechst High Intensity Objects (%): 7% and 4%
  Population Membrane Permeable-Phenotype (%): 3% and 5%
  Population Mitochondria Different-Phenotype (%): 15% and 16%
  Population Mitotic Cells (%): 53% and 61%
  Population Normal (%): 92% and 95%
  Population Pyknosed Nuclei (%): 9% and 8%
  Population Tubulin-Different-Phenotype (%): 61% and 55%
  Total Cell Count: 620 and 572
[3]
  Population Apoptotic (%): 44% and 61%
  Population Fragmented Nuclei (%): 7% and 3%
  Population Healthy Nuclei (%): 85% and 87%
  Population Hoechst High Intensity Objects (%): 9% and 7%
  Population Membrane Permeable-Phenotype (%): 2% and 1%
  Population Mitochondria Different-Phenotype (%): 4% and 6%
  Population Mitotic Cells (%): 55% and 38%
  Population Normal (%): 90% and 92%
  Population Pyknosed Nuclei (%): 7% and 8%
  Population Tubulin-Different-Phenotype (%): 23% and 29%
  Total Cell Count: 1205 and 941
[4]
  Population Apoptotic (%): 48% and 44%
  Population Fragmented Nuclei (%): 4% and 3%
  Population Healthy Nuclei (%): 89% and 90%
  Population Hoechst High Intensity Objects (%): 7% and 8%
  Population Membrane Permeable-Phenotype (%): 4% and 3%
  Population Mitochondria Different-Phenotype (%): 9% and 5%
  Population Mitotic Cells (%): 51% and 55%
  Population Normal (%): 92% and 91%
  Population Pyknosed Nuclei (%): 6% and 5%
  Population Tubulin-Different-Phenotype (%): 39% and 37%
  Total Cell Count: 908 and 852
[5]
  Population Apoptotic (%): 14% and 25%
  Population Fragmented Nuclei (%): 16% and 11%
  Population Healthy Nuclei (%): 80% and 85%
  Population Hoechst High Intensity Objects (%): 10%
  Population Membrane Permeable-Phenotype (%): 5% and 1%
  Population Mitochondria Different-Phenotype (%): 0%
  Population Mitotic Cells (%): 85% and 74%
  Population Normal (%): 89%
  Population Pyknosed Nuclei (%): 2%
  Population Tubulin-Different-Phenotype (%): 11% and 15%
  Total Cell Count: 3179 and 2277
[6]
  Population Apoptotic (%): 6% and 9%
  Population Fragmented Nuclei (%): 10% and 9%
  Population Healthy Nuclei (%): 86% and 87%
  Population Hoechst High Intensity Objects (%): 7% and 8%
  Population Membrane Permeable-Phenotype (%): 5%
  Population Mitochondria Different-Phenotype (%): 1%
  Population Mitotic Cells (%): 93% and 90%
  Population Normal (%): 92% and 91%
  Population Pyknosed Nuclei (%): 3%
  Population Tubulin-Different-Phenotype (%): 21% and 23%
  Total Cell Count: 2159 and 1774

## CN(C)CCCNc1ccnc(Nc2cccc(Cl)c2)n1
[1]
  Population Apoptotic (%): 33% and 44%
  Population Fragmented Nuclei (%): 2% and 3%
  Population Healthy Nuclei (%): 86% and 87%
  Population Hoechst High Intensity Objects (%): 6% and 7%
  Population Membrane Permeable-Phenotype (%): 5% and 4%
  Population Mitochondria Different-Phenotype (%): 17% and 13%
  Population Mitotic Cells (%): 66% and 55%
  Population Normal (%): 93% and 92%
  Population Pyknosed Nuclei (%): 10% and 8%
  Population Tubulin-Different-Phenotype (%): 51% and 48%
  Total Cell Count: 626 and 658
[2]
  Population Apoptotic (%): 52% and 65%
  Population Fragmented Nuclei (%): 4% and 3%
  Population Healthy Nuclei (%): 87% and 88%
  Population Hoechst High Intensity Objects (%): 10% and 11%
  Population Membrane Permeable-Phenotype (%): 3% and 2%
  Population Mitochondria Different-Phenotype (%): 37% and 32%
  Population Mitotic Cells (%): 47% and 34%
  Population Normal (%): 89% and 88%
  Population Pyknosed Nuclei (%): 8%
  Population Tubulin-Different-Phenotype (%): 79% and 75%
  Total Cell Count: 466 and 581
[3]
  Population Apoptotic (%): 26% and 29%
  Population Fragmented Nuclei (%): 3% and 4%
  Population Healthy Nuclei (%): 89%
  Population Hoechst High Intensity Objects (%): 6%
  Population Membrane Permeable-Phenotype (%): 5% and 3%
  Population Mitochondria Different-Phenotype (%): 5% and 4%
  Population Mitotic Cells (%): 73% and 70%
  Population Normal (%): 93%
  Population Pyknosed Nuclei (%): 7% and 6%
  Population Tubulin-Different-Phenotype (%): 31% and 30%
  Total Cell Count: 950 and 963
[4]
  Population Apoptotic (%): 43% and 66%
  Population Fragmented Nuclei (%): 3% and 4%
  Population Healthy Nuclei (%): 92% and 90%
  Population Hoechst High Intensity Objects (%): 7% and 14%
  Population Membrane Permeable-Phenotype (%): 6% and 3%
  Population Mitochondria Different-Phenotype (%): 32% and 35%
  Population Mitotic Cells (%): 56% and 33%
  Population Normal (%): 92% and 85%
  Population Pyknosed Nuclei (%): 4% and 5%
  Population Tubulin-Different-Phenotype (%): 79% and 83%
  Total Cell Count: 546 and 605
[5]
  Population Apoptotic (%): 14% and 10%
  Population Fragmented Nuclei (%): 11% and 8%
  Population Healthy Nuclei (%): 86% and 87%
  Population Hoechst High Intensity Objects (%): 9% and 8%
  Population Membrane Permeable-Phenotype (%): 5% and 3%
  Population Mitochondria Different-Phenotype (%): 0%
  Population Mitotic Cells (%): 85% and 89%
  Population Normal (%): 90% and 91%
  Population Pyknosed Nuclei (%): 2% and 3%
  Population Tubulin-Different-Phenotype (%): 15% and 17%
  Total Cell Count: 2534 and 2133
[6]
  Population Fragmented Nuclei (%): 6% and 5%
  Population Healthy Nuclei (%): 89% and 88%
  Population Hoechst High Intensity Objects (%): 6% and 9%
  Population Membrane Permeable-Phenotype (%): 6% and 5%
  Population Mitochondria Different-Phenotype (%): 8% and 10%
  Population Mitotic Cells (%): 86% and 42%
  Population Normal (%): 93% and 90%
  Population Pyknosed Nuclei (%): 3% and 5%
  Population Tubulin-Different-Phenotype (%): 52%
  Total Cell Count: 814 and 883
